An excerpt weighted towards active compounds, which were near 3% of everything screened.
TRPC4 potent: allosterically enhances the mouse TRPC4 cation channel | AID 2227 | B-score at 10 µM | HEK293 TRPC4beta/mu-opioid, DAMGO EC20, Fluo-4 Ca2+ flux; hits give high values | Q9QUQ5 | actives 0.42% (n = 310,000);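 active = B-score of calcium response area above 5 SD of library B-scores, with initial fluorescence ratio within 5 SD of library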
Target sequence (Q9QUQ5 whole entry, looked up): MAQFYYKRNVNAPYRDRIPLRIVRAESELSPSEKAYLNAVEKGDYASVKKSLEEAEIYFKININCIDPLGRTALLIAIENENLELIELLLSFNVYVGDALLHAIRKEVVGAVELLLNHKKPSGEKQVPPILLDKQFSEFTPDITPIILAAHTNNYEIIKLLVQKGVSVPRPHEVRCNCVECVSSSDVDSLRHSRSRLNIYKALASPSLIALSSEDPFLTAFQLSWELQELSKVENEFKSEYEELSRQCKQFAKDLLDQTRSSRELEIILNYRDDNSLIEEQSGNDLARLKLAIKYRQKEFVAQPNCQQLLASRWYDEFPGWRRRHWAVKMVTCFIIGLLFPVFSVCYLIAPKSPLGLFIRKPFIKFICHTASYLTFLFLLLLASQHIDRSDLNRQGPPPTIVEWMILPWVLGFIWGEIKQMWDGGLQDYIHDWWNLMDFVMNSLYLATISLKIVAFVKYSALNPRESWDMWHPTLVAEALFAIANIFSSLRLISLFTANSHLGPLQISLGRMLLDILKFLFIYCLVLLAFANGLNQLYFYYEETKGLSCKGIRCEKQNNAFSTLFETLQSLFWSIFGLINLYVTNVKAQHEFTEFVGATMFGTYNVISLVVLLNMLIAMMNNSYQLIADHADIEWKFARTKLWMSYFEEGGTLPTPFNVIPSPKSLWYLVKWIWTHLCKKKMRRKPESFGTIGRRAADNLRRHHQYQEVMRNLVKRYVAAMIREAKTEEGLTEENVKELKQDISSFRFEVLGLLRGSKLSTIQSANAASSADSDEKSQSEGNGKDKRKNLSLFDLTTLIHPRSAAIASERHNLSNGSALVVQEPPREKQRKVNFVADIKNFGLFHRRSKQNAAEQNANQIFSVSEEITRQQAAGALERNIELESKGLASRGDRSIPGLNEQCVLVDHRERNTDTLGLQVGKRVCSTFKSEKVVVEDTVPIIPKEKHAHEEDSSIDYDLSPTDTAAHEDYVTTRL
Kir21 block: blocks the mouse Kir2.1 inward-rectifier potassium channel; HEK293-Kir2.1, FluxOR thallium flux fluorescence; hits give low values; actives 0.85% (n = 310,000); B-score at 10 µM; AID 1672;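 active = fluorescence ratio B-score at or below minus 3 SD of library scores, with starting-brightness B-score within 2 SD, cut at about -4.2 in these data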;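 also: channel flux triggered by added potassium and thallium sulfate stimulus; B-score of peak minus minimum fluorescence over baseline after thallium stimulus; more negative B-score means stronger Kir2.1 block with less thallium influx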
TRPC4 act: activators of mouse TRPC4 channel; Q9QUQ5; AID 2237; B-score at 10 µM; HEK293 TRPC4beta/mu-opioid, Fluo4 calcium fluorescence; hits give high values; actives 0.49% (n = 310,000);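 active = B-score above 5 SD of library B-scores, and initial fluorescence ratio not above library mean plus 5 SD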;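 also: positive B-score marks a calcium rise read as TRPC4 activation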
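Test system: HEK293 cells stably co-expressing mouse TRPC4beta and mu-opioid receptor | Schedule: Fluo4 dye loading 45 min at room temperature, 110 s recording | Measured by: Kinetic Fluo4 calcium fluorescence, 5 s baseline at 1 Hz | Evaluation: B score of integrated ratio | Controls: Buffer (low) and maximal DAMGO (high)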
TRPC6 inh: inhibitors of mouse TRPC6 channel. HEK293-TRPC6, membrane potential dye, ACh-evoked depolarization; hits give low values. B-score at 10 µM. actives 1.1% (n = 310,000). AID 2553;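 active = B-score under library mean minus 3 SD, initial fluorescence not abnormally high, positive integrated signal ratio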;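 also: B-score derived from integrated fluorescence ratio over the kinetic read; more negative B-score means stronger inhibition of depolarization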
TRPC4 block: blocks the mouse TRPC4 cation channel | Q9QUQ5 | HEK293 TRPC4beta/mu-opioid, DAMGO-evoked Fluo4 calcium flux; hits give low values | B-score at 10 µM | actives 0.39% (n = 300,000) | AID 2247;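 active = B-score over 3 SD under the library average, no early fluorescence shift, positive overall ratio signal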
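System: stable TRPC4beta/mu-opioid receptor HEK293 cells; Dosing: single-point compound dosing; Measured by: Fluo4 Ca2+ flux fluorescence; Read-out basis: per-well B score of integrated baseline-normalized Fluo4 ratio.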
TRPC6 act: activators of mouse TRPC6 channel | Q61143 | HEK293-TRPC6 membrane potential dye fluorescence; hits give high values | B-score at 10 µM | actives 0.13% (n = 310,000) | AID 2550;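 active = B-score of the integrated fluorescence ratio above library mean plus 3 SD, and starting fluorescence ratio within library mean plus 5 SD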;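 also: higher score means more depolarization so channel activation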
TRPC4 sel inh 2: second selectivity test of TRPC6 inhibitors: effect on mouse TRPC4; shares compounds with TRPC6 inh; HEK293 TRPC4/MOR, membrane potential dye fluorescence; channel activated by saturating DAMGO dose; inhibition, % at 10 µM; actives 42% (n = 920); AID 2776;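 active = compounds whose fluorescence signal differed from control wells by over 3 SD, either direction, in both duplicate plates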
TRPC4 spec: tests whether TRPC6 inhibitors also affect mouse TRPC4 | activity change, negative = inhibition, % at 10 µM | actives 61% (n = 920) | AID 2777 | HEK293 TRPC4/mu-opioid, membrane potential fluorescence | shares compounds with TRPC6 inh;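 active = rise or fall in signal beyond 3 SD of buffer-only wells in both replicate plates, either sign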;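 also: integrated kinetic ratio of fluorescence range over baseline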
HEK293 MPD ctr 2-1: parental HEK293 nonspecific activity of TRPC6 inhibitors, second screen; parental HEK293 membrane potential dye fluorescence; maximal acetylcholine challenge after compound addition; actives 31% (n = 920); shares compounds with TRPC6 inh; signal change vs control, % at 10 µM;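 active = membrane potential signal moving either way by over 3 SD of the maximum-effect control, in both duplicate plates, meaning non-specific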
HEK293 MPD ctr-1: parental HEK293 nonspecific activity of TRPC6 inhibitors. actives 60% (n = 920). membrane potential signal change, % at 10 µM. parental HEK293 membrane potential dye fluorescence. shares compounds with TRPC6 inh;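 active = membrane potential signal shifting up or down by more than 3 SD of buffer-only wells, on both duplicate plates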
HEK293 MPD ctr-2: checks TRPC6 modulator effects in parental HEK293 cells | shares compounds with TRPC6 inh | membrane potential signal change, % at 10 µM | membrane potential dye fluorescence | actives 51% (n = 2,400);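 active = membrane potential signal moves up or down beyond 5 SD from buffer-only wells, on both duplicate plates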
HEK293 MPD ctr 2-2: second counter-screen for TRPC6 modulators: effect in parental HEK293 cells. inhibition, % at 10 µM. actives 14% (n = 2,400). AID 488926. membrane potential dye fluorescence; after compound, maximal acetylcholine stimulation. shares compounds with TRPC6 inh;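 active = membrane potential signal drops by more than 5 SD from the mean control signal, in both duplicate plates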
TRPC4 ctr mod: mouse TRPC4 off-target activity of TRPC6 modulators | actives 69% (n = 2,400) | HEK293 TRPC4/mu-opioid, membrane potential fluorescence | AID 488927 | percent change from control (negative = decrease, positive = increase), % at 10 µM | shares compounds with TRPC6 inh;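 active = membrane potential signal moved up or down beyond 5 SD of buffer control wells, in both duplicate plates, actives on both sides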
TRPC4/MOR inh 2: mouse TRPC4 off-target activity of TRPC6 modulators, second screen; shares compounds with TRPC6 inh; HEK293 TRPC4/mu-opioid, membrane potential dye fluorescence; stimulated with maximal-effect DAMGO; inhibition, % at 10 µM; actives 55% (n = 2,400); AID 488928;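 active = drop in membrane potential signal beyond 5 SD of the control wells in both duplicate plates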;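 also: TRPC4 counter screen for TRPC6 hits run under conditions tuned for TRPC6 not TRPC4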
TRPC6 block conf: confirmation of mouse TRPC6 inhibitors. shares compounds with TRPC6 inh. HEK293-TRPC6, membrane potential dye, ACh-evoked depolarization. inhibition, % at 10 µM. actives 43% (n = 3,300);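 active = fluorescence ratio falls more than 5 SD below the full-stimulation control mean, in both duplicate runs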;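 also: integrated fluorescence ratio of peak minus minimum over baseline after agonist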
TRPC6 act conf: mouse TRPC6 activator confirmation; HEK293-TRPC6 membrane potential dye fluorescence, FDSS; shares compounds with TRPC6 inh; actives 11% (n = 2,800); activation, % at 10 µM; AID 488961;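 active = ratio signal rise beyond 5 SD above unstimulated control wells' mean, seen in both duplicate runs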
Large screens that a line does not name were inactive (follow-up assays come after a bar, where shown).

CC(C)(C)OC(=O)N[C@@H](Cc1ccccc1)C(=O)N1CCC(C(=O)N[C@@H](Cc2c[nH]c3ccccc23)C(=O)O)CC1	none
CCN(CC)S(=O)(=O)c1cccc(C(=O)Oc2cccc(NC(=O)c3cccs3)c2)c1	none
CCCCNC(=S)Nc1ccc([N+](=O)[O-])cc1	none
O=C(Cc1ccc([N+](=O)[O-])cc1)NCc1cccnc1	TRPC6 inh -5.15 | HEK293 MPD ctr-2 inactive | HEK293 MPD ctr 2-2 inactive | TRPC4 ctr mod inactive | TRPC4/MOR inh 2 inactive | TRPC6 block conf inactive | TRPC6 act conf inactive
CC(C)CCOC(=O)C[N+](C)(C)CCOC1CC2CCC1(C)C2(C)C (stereo not drawn)	TRPC6 inh -5.7 | HEK293 MPD ctr-2 155% | HEK293 MPD ctr 2-2 inactive | TRPC4 ctr mod 34% | TRPC4/MOR inh 2 34% | TRPC6 block conf 48%
Cc1ccc(CN(C)C(=O)c2ccccc2Sc2ccccc2C#N)cc1	TRPC6 inh -5.1 | HEK293 MPD ctr-2 104% | HEK293 MPD ctr 2-2 inactive | TRPC4 ctr mod 22% | TRPC4/MOR inh 2 inactive | TRPC6 block conf 62%
O=C(/C(=C/c1ccc(Cl)cc1)c1nc2ccccc2[nH]1)c1cccs1	TRPC6 inh -6.82 | TRPC4 sel inh 2 inactive | TRPC4 spec inactive | HEK293 MPD ctr 2-1 inactive | HEK293 MPD ctr-1 inactive | TRPC6 block conf inactive | TRPC6 act conf inactive
Cc1cc(N2CCCC2)nc2ccccc12	TRPC6 inh -8.2 | TRPC4 sel inh 2 50% | TRPC4 spec -30% | HEK293 MPD ctr 2-1 -6.5% | HEK293 MPD ctr-1 -410% | TRPC6 block conf 53% | TRPC6 act conf inactive
COc1cc(/C(C#N)=C/c2ccccc2)c([N+](=O)[O-])cc1OC	none
CN1CCN(/N=C/c2nc(-c3cccc([N+](=O)[O-])c3)n3ccccc23)CC1	TRPC6 inh -5.2 | HEK293 MPD ctr-2 -165% | HEK293 MPD ctr 2-2 inactive | TRPC4 ctr mod -30% | TRPC4/MOR inh 2 46% | TRPC6 block conf 51% | TRPC6 act conf inactive
Cc1cc(C)cc(NCCC#N)c1	none
